Results taken from paper PMC4806563 (Nature chemistry, 2016).

Assays:
[1] = system: PGTs 141–144; assay: Glycan microarray on ACG slide, PGTs 141–144 binding; parameters: species or system human; conditions: panel of glycans I–XI on ACG slide
How it was run: (§1)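 Glycans I–XI carry a phosphonic acid tail and immobilize spontaneously and covalently on an aluminium oxide-coated glass (ACG) slide. Glycan concentration sets density and spacing. The printed array is incubated with antibody, then with a secondary antibody, and read by fluorescence. Surface dissociation constants (K_D surf) for glycan–antibody binding are derived from the signals.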

[2] = system: DyLight649-conjugated donkey anti-human IgG antibody; assay: NHS glycan array, binding of secondary antibody; conditions: NHS slide
[3] = system: PG16; assay: Glycan microarray on NHS-activated glass slide, PG16 binding; parameters: species or system human; conditions: glycans printed at 100 μM
[4] = system: PG16; assay: Glycan microarray on ACG slide, PG16 binding; parameters: species or system human; conditions: ACG surface, 100 μM printed, serial dilution experiment
How it was run: as §1

## CC(=O)N[C@H]1[C@H](O[C@H]2[C@H](O)[C@@H](NC(C)=O)C(O)O[C@@H]2CO)O[C@H](CO)[C@@H](O[C@@H]2O[C@H](CO[C@H]3O[C@H](CO[C@H]4O[C@H](CO)[C@@H](O)[C@H](O)[C@@H]4O[C@H]4O[C@H](CO)[C@@H](O)[C@H](O)[C@@H]4O)[C@@H](O)[C@H](O[C@H]4O[C@H](CO)[C@@H](O)[C@H](O)[C@@H]4O[C@H]4O[C@H](CO)[C@@H](O)[C@H](O)[C@@H]4O)[C@@H]3O)[C@@H](O)[C@H](O[C@H]3O[C@H](CO)[C@@H](O)[C@H](O)[C@@H]3O[C@H]3O[C@H](CO)[C@@H](O)[C@H](O)[C@@H]3O[C@H]3O[C@H](CO)[C@@H](O)[C@H](O)[C@@H]3O)[C@@H]2O)[C@@H]1O (stereo partly shown) [Man9GlcNAc2]
[1]
  PGTs 141–144 binding: significant decrease in the affinity

## Man4GlcAc2 [glycan 5]
[2]
  fluorescent signal from non-specific binding of secondary antibody: strong fluorescent signal

## Man5GlcNAc2 [IV]
[3]
  PG16 binding: could not observe binding
[4]
  PG16 binding: unable to detect
